Experimental data taken from ChEMBL document CHEMBL4477197, “Antitumor Activity of Spicatoside A by Modulation of Autophagy and Apoptosis in Human Colorectal Cancer Cells” (J Nat Prod, 2016).

Columns and labels:
SNU-638 = assay: Antiproliferative activity against human SNU638 cells after 24 to 72 hrs by SRB assay; assay type: functional, cell-based
In short: (§1)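 Cells from ATCC were grown at 37 °C in 5% CO2, in RPMI 1640 (A549, HCT116, SNU-638) or DMEM (MDA-MB-231, SK-HEP-1, MRC5) with 10% FBS. They were seeded at 6 × 10^3 cells/well for 24 h, then exposed for 72 h. Cells were TCA-fixed, stained with 0.4% SRB, and read at 515 nm against day-zero plates. IC50 came from nonlinear regression, as means ± SD.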

MRC5 = assay: Antiproliferative activity against human MRC5 cells after 24 to 72 hrs by SRB assay; assay type: cell-based; in short: as §1
A549 = assay: Antiproliferative activity against human A549 cells after 24 to 72 hrs by SRB assay; assay type: functional, cell-based; in short: as §1
MDA-MB-231 = assay: Antiproliferative activity against human MDA-MB-231 cells after 24 to 72 hrs by SRB assay; assay type: functional, cell-based; in short: as §1
HCT-116 = assay: Antiproliferative activity against human HCT116 cells after 24 to 72 hrs by SRB assay; assay type: functional, cell-based; in short: as §1
SK-HEP1 = assay: Antiproliferative activity against human SKHEP1 cells after 24 to 72 hrs by SRB assay; assay type: functional, cell-based; in short: as §1

Cc1c2ccncc2c(C)c2c1[nH]c1ccccc12 [ELLIPTECINE] was tested, and the IC50 (SNU-638) was 2700 nM, the IC50 (MRC5) was 1300 nM and the IC50 (A549) was 400 nM. The IC50 (MDA-MB-231) was 100 nM, the IC50 (HCT-116) was 1000 nM and the IC50 (SK-HEP1) was 400 nM.
